In PMC7948434 (ACS Omega, 2021):
Positions of bridges follow the written chain, without caps; N, C: chain ends. Residues, ends and D or L forms follow the SMILES beside them. No end group written: not given here.

B1: N36 peptide derived from HIV-1 JR-FL gp41 (peptide)
chain: SGIVQQQNNLLRAIEAQQRMLQLTVWGIKQLQARVL
B2: fejerlectin (peptide)
peptide: RLCYMVLPCP
modifications: disulfide 3-9 (inferred)

Tests used:
[1] = tested on: gp41 6-HB (N36 and C34 peptides); test: ELISA for inhibiting gp41 6-HB formation; format: biochemical, HIV-1; conditions: read-out: IC50, gp41 6-HB formation; 2 μM N36, 2 μM C34, 37 °C, ELISA 450 nm; mean ± SD, n = 3
In short: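 2 μM N36 was preincubated with the test compound (5–50 μM) at 37 °C for 30 min, then with 2 μM C34 at 37 °C for another 30 min. The mixture went onto plates coated with 2 μg/mL rabbit anti-6-HB IgG. Detection used 1 μg/mL NC-1 mAb, biotin-anti-mouse IgG, streptavidin-HRP and TMB, stopped with 1 M H2SO4, read at A450. Mean ± SD, n = 3.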

[2] = tested on: HIV-1SF162, HIV-1NL4-3, and HIV-1_81A and NL4-3; test: time-of-addition assay, results in words for the viruses together; format: cell-based; conditions: AZT 45 nM, maraviroc 24 nM, AMD3100 50 nM
In short: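 TZM-bl cells (5 × 10^5/mL) were infected with HIV-1NL4-3, HIV-1SF162 or HIV-1 81A/NL4-3 at 100 TCID50 at 37 °C. Test compound (added as 25 μM) or control was introduced at 0, 0.5, 1, 2, 4, 6, 8 or 24 h post-infection. Medium was replaced at 24 h, and supernatant p24 antigen was measured at 48 h. Mean ± SD, n = 3.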

[3] = serum stability, HA activity after incubation in human serum; format: in vitro ADME; conditions: 3 h; method: human serum at 37 °C, read-out HA titer
In short: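 Test compound was held in human serum at 37 °C for 0–4 h before HA titration. Mouse erythrocytes were washed in Alsever's solution and used as a 2% (v/v) suspension in PBS pH 7.5. Twofold serial dilutions were made in V-bottom plates, with PBS as negative control. Titer is the reciprocal of the lowest concentration giving HA. Repeated at least three times.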

TZM-bl cells = test: cytotoxicity in vitro; format: cell-based; conditions: MTT, 48 h, 1 to 1000 μM, mean ± SD, n = 3
In short: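 TZM-bl cells, 2 × 10^4/well in DMEM with 10% FBS and 1% penicillin/streptomycin, were cultured 24 h, then exposed to the test compound (1–1000 μM) for 48 h. MTT (0.5 mg/mL) was applied for 4 h, and formazan was dissolved in DMSO and read at 570 nm. CC50 was computed from the dose series. Mean ± SD, n = 3.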

HIV-1SF162 = conditions: 1SF162, 48 h
HIV-1NL4-3 = conditions: 1NL4-3, 48 h
HIV-1_81A and NL4-3 = conditions: 1 81A and NL4-3, 48 h
[4] = tested on: HIV-1JR-FL pseudotyped virus; conditions: 72 h
[5] = tested on: HIV-1HXB2 pseudotyped virus; conditions: 72 h
gp41 = conditions: cited from earlier work
HIV-1 = conditions: cited from earlier work
fejerlectin = target: B2; test: SPR
[6] = target: B1; test: ELISA

## COc1ccc(S(=O)(=O)O)cc1N=Nc1c(S(=O)(=O)O)cc2cc(Nc3nc(Nc4ccccc4)nc(Nc4cc(C)c(N=Nc5cc(S(=O)(=O)O)cc6cc(S(=O)(=O)O)cc(O)c56)cc4OC)n3)ccc2c1O [ADS-J1]
[1]
  IC50: 1530 ± 480 nM

## c1cc(CN2CCCNCCNCCCNCC2)ccc1CN1CCCNCCNCCCNCC1 [AMD3100]
[2]
  anti-HIV activity when added 8 h after infection: significantly decreased 8 h after infection

## Cc1cn([C@H]2C[C@H](N=[N+]=[N-])[C@@H](CO)O2)c(=O)[nH]c1=O [AZT, zidovudine]
[2]
  anti-HIV activity when added 8 h after infection: still had high antiviral activity when added 8 h after infection

## CSCC[C@@H]1NC(=O)[C@H](Cc2ccc(O)cc2)NC(=O)[C@@H](NC(=O)[C@H](CC(C)C)NC(=O)[C@@H](N)CCCNC(=N)N)CSSC[C@@H](C(=O)N2CCC[C@H]2C(=O)O)NC(=O)[C@@H]2CCCN2C(=O)[C@H](CC(C)C)NC(=O)[C@H](C(C)C)NC1=O [fejerlectin, RLCYMVLPCP] (H-RLCYMVLPCP-OH; disulfide 3-9)
[3]
  stability of HA activity in human plasma: stable for 3 h in human plasma
TZM-bl cells
  CC50: 182490 ± 9350 nM
HIV-1SF162
  IC50: 2170 ± 1030 nM
HIV-1NL4-3
  IC50: 1430 ± 340 nM
HIV-1_81A and NL4-3
  IC50: 2800 ± 370 nM
[4]
  EC50: 4200 ± 960 nM
[5]
  EC50: 9630 ± 2300 nM

## O=C(CCc1ccc(O)cc1)c1c(O)cc(O[C@@H]2O[C@H](CO)[C@@H](O)[C@H](O)[C@H]2O)cc1O [trilobatin]
gp41
  HIV-1 entry/fusion inhibition via gp41 NHR: inhibited HIV-1 entry/fusion by binding the gp41 NHR region and blocking the formation of fusion-active 6-HB

## caerin 1.1
HIV-1
  suppression of HIV proliferation: suppress HIV proliferation by direct inactivation

## maraviroc
[2]
  anti-HIV activity when added 8 h after infection: significantly decreased 8 h after infection

## retrocyclin-1
HIV-1
  protection of cells from HIV-1 infection: protect cells from HIV-1 infection by binding with high affinity to gp120, CD4, and galactosylceramide

## sifuvirtide
gp41
  anti-HIV-1 activity by inhibiting 6-HB formation: potent anti-HIV-1 activity by inhibiting 6-HB formation

## B1
fejerlectin
  Kd: 466000 nM

## B2
[6]
  IC50: 2610 nM
